The test system of experiment [1] is Oocyte. Kind of experiment: Induction of immature stage VI Xenopus oocyte maturation assessed as stimulation of progesterone-mediated maturation measured as germinal vesicle (nuclear) breakdown at 100 uM after overnight incubation. Type of experiment: functional, cell-based. In outline: (§1)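 Oocytes (20 per well) pre-treated overnight with compound (100 μM final, DMSO) or DMSO vehicle, then stimulated with 2 μg/ml progesterone. GVBD (animal-pole white spot) scored at the time 50% of DMSO controls reach GVBD. Rate relative to control: 1.0 means no difference, above 1.0 acceleration, below 1.0 delay, 0.0 no maturation. Differences over 20% followed up.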

Experiment [2] concerns Oocyte. Kind of experiment: Inhibition of immature stage VI Xenopus oocyte maturation assessed as inhibition of progesterone-mediated maturation measured as germinal vesicle (nuclear) breakdown at 100 uM after overnight incubation. Type of experiment: functional, cell-based. In outline: as §1

Molecules are shown by their SMILES. Active and inactive are the calls of the source. No cut-off for these calls is given here.

As for `C[C@@]12CC/C=C(/CO)CC[C@@H]3/C(=C\c4cccs4)C(=O)O[C@@H]3[C@@H]1O2`, in the experiment on Oocyte [1], the outcome was Active. Regarding `C[C@@]12CC/C=C(/CO)CC[C@@H]3/C(=C\c4ccsc4)C(=O)O[C@@H]3[C@@H]1O2`, in the experiment on Oocyte [2], the inhibition entry is “Active”.

For the origin of these results see ChEMBL document CHEMBL3352597, “Heck products of parthenolide and melampomagnolide-B as anticancer modulators that modify cell cycle progression” (Eur J Med Chem, 2014).
